Source: PubChem BioAssay AID1325 (NMMLSC, 2008)
About 200 (0.11%) of roughly 190,000 compounds were called active. The entries come from a sample that favours actives as a whole. Unmarked numbers belong to inactive results.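 The calls were made as follows: active = inhibition above 80%; inactive = the rest.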

What follows are molecules tested against Broad substrate specificity ATP-binding cassette transporter ABCG2 (Homo sapiens) (UniProt Q9UNQ0) (assay: ABCG2 efflux pump inhibitors, primary screen, multiplex with ABCB1, IgMXP3 cells, flow cytometry (AID 1325)). Conditions: JC-1 efflux, at 6.6 µM, stronger effect = higher value.
Sequence of Broad substrate specificity ATP-binding cassette transporter ABCG2 (Homo sapiens) (Q9UNQ0 whole entry, looked up): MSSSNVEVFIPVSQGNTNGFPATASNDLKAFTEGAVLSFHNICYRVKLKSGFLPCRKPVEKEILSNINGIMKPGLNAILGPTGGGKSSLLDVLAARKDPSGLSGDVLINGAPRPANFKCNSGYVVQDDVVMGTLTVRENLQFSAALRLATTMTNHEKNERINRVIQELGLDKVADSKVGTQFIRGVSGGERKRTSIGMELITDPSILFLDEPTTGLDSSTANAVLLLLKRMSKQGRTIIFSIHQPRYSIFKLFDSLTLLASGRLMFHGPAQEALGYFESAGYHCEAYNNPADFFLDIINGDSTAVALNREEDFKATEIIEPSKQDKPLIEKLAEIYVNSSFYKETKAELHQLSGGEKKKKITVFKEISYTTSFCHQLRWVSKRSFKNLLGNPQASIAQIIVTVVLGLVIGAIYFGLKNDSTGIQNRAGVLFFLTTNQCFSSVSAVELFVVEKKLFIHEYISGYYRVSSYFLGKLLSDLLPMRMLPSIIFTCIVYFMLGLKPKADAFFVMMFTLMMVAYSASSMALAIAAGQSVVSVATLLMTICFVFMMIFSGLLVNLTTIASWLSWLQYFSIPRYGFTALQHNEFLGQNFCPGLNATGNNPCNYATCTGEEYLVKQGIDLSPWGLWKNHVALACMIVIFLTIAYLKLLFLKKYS
How it was run: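 Test system: IgMXP3 (ABCG2) plus far-red-tagged CCRF-Adr (ABCB1) cells. Reagent: JC-1 dye as substrate. Timing: 10 min exposure at 25 °C with rotation, no wash. Measured by: flow cytometric JC-1 green MFI at 530 nm. Read-out: percent efflux inhibition, scaled nicardipine 100% to DMSO 0%. Control set: nicardipine and DMSO wells.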
`O=C(N/C(=C\c1ccc(F)cc1)C(=O)N1CCCCCC1)c1ccccc1` showed an inhibition of 0.94%.
In the case of `CCN=c1sc(C(=O)Nc2ccccc2)c(C)n1CC`, the inhibition is reported as 3.73%.
`O=C(NCc1ccccc1Cl)C1CCC(CNc2c(N3CCCCC3)c(=O)c2=O)CC1` (stereo not drawn) gave an inhibition of 0%.
`COc1ccc(CC(=O)NCc2nnc(SCC(=O)Nc3nccs3)n2C)cc1` gave an inhibition of 0.7%.
In the case of `COc1ccccc1-c1nnc(NC(=O)c2ccc3ncsc3c2)o1`, the inhibition is reported as -4.46%.
Molecule `CN(C)c1ccc2c(=O)[nH][nH]c(=O)c2c1` has an inhibition of 2.2%.
For `CC(CCn1cccn1)NC(=O)CCc1nnc(CCc2ccccc2)o1` (stereo not drawn), the inhibition was -0.02%.
`Cc1ncc([N+](=O)[O-])n1CCOC(=O)c1ccc(Br)cc1` gave an inhibition of 9.29%.
With `O=C(NC1CC1)C1CCCN(C(=O)NC2CCCCC2)C1` (stereo not drawn) the inhibition was 6.29%.
`Cc1[nH]c2ccccc2c1/C=N/NC(=O)CNC(=O)c1ccc2c(c1)OCO2` showed an inhibition of 0.16%.
`CSc1ccc(CN2C(=O)NC3(CCCCCC3)C2=O)cc1` was tested, and the inhibition was -1.59%.
For `Cn1nc(C(F)(F)F)c2cc(C(=O)N3CCOCC3)sc21`, the inhibition was 0.03%.
`COc1ccc(CN(C)Cc2nc3cc(OC)c(OC)cc3c(=O)[nH]2)c(OC)c1` was tested, and the inhibition was 3.26%.
Molecule `N#C/C(=C/c1ccc(N2CCOCC2)o1)C(=O)N1CCOCC1` has an inhibition of 7.86%.
In the case of `COc1ccc(C)cc1NC(=O)C(Sc1ccccc1)c1ccccc1` (stereo not drawn), the inhibition is reported as 91.6% (active).
`CC(C)C(c1nnnn1C(C)(C)C)N1CCN(Cc2cccnc2)CC1` (stereo not drawn) showed an inhibition of 1.7%.
`COc1ccc(C2(CNC(=O)Cc3ccc(OC)c(OC)c3)CCCC2)cc1` showed an inhibition of 2.77%.
Molecule `S=c1[nH]nc(NCCc2ccccc2)s1` has an inhibition of 0.35%.
For `O=C(Nc1ccccc1C(=O)O)c1cc(S(=O)(=O)N2CCCCC2)cs1`, the inhibition was -0.42%.
For `O=C(/C=C/c1ccc([N+](=O)[O-])cc1)NCCSCc1ccco1`, the inhibition was 54.6%.
With `CCOC(=O)C1=C(CC)Nc2ccccc2N=C1N` the inhibition was 0.61%.
`CCN(C(=O)COC(=O)/C=C/c1nc2ccccc2s1)C1CCS(=O)(=O)C1` (stereo not drawn) gave an inhibition of 1.28%.
Work on `Nn1c(SCC(=O)Nc2nccs2)nncc1=O` yielded an inhibition of 0.11%.
Work on `CCOC(=O)c1sc(/N=C/C2=C(O)CC(C)(C)CC2=O)c(C(=O)OCC)c1C` yielded an inhibition of 3.82%.
With `CCOC(=O)c1c(NC(=O)c2ccc(Br)o2)sc2c1CCCC2` the inhibition was 14.6%.
`C/C(=N/O)c1ccc(N2C(=O)C3C4C=CC(C3C2=O)C2C3C(=O)N(c5ccc(/C(C)=N/O)cc5)C(=O)C3C42)cc1` (stereo not drawn) showed an inhibition of -1.72%.
`CC(=O)Nc1sc2c(c1C(c1cccc(F)c1)N1CCN(CCO)CC1)CCCC2` (stereo not drawn) showed an inhibition of -0.02%.
For `Cc1cccc(N2C(=O)SC(SC(=Nc3ccccc3)Nc3ccccc3)C2=O)c1` (stereo not drawn), the inhibition was 0.89%.
`Cc1c(C(=O)NCCCc2ccccc2)cccc1[N+](=O)[O-]` was tested, and the inhibition was 5.18%.
Work on `COc1ccc(CN2CCCC(C(=O)c3ccc(Cl)cc3)C2)cc1Cn1cncn1` (stereo not drawn) yielded an inhibition of 2.66%.
`CC(C)(C)C(=O)CN1C2=NCCN2c2ccccc21` was tested, and the inhibition was 2.76%.
`CCOC(=O)c1sc(=NC(=O)/C=C/c2cccs2)n(C)c1C` showed an inhibition of 2.28%.
With `O=C1OCC2=C1C(c1ccccc1)CC(=O)N2c1cccc(F)c1` (stereo not drawn) the inhibition was 10.8%.
`Cc1c(Br)c([N+](=O)[O-])nn1CC(=O)N1CCN(Cc2ccccc2)CC1` gave an inhibition of 2.55%.
Work on `CCN(C(=O)Cc1nc(N)n[nH]1)C1(C(=O)Nc2ccccc2)CCCCC1` yielded an inhibition of 2.7%.
Work on `CCOc1ccc(NC(=O)c2cc(C)nc3ccccc23)cc1` yielded an inhibition of 4.37%.
`O=C(CC(=O)N/N=C\c1ccc(F)cc1)NCCc1ccccc1` gave an inhibition of 1.18%.
With `CN(C)C(=O)c1cccn(Cc2cccc(C(F)(F)F)c2)c1=O` the inhibition was -0.69%.
For `CCC1=NN(C(=O)Cc2ccc([N+](=O)[O-])cc2)C(O)(c2ccc(Br)cc2)C1` (stereo not drawn), the inhibition was 5.42%.
With `CN(Cc1ccccc1)C(=O)CCc1ccccc1` the inhibition was 1.98%.
`Cc1ccc(C)c(NS(=O)(=O)c2ccc(OCC(=O)NCc3cccnc3)cc2)c1` showed an inhibition of 0.12%.
`CN(C)c1nnnn1-c1ccc(Cl)cc1` was tested, and the inhibition was 1.39%.
Molecule `O=C(Cn1cc(C(F)(F)F)ccc1=O)N/N=C/c1ccc(Cl)cc1Cl` has an inhibition of -1.56%.
`O=C(O/N=C(/c1ccccc1)c1ccncc1)c1ccccc1[N+](=O)[O-]` was tested, and the inhibition was 4.1%.
Molecule `O=C(Nc1ccc(C(=O)O)cc1)/C(=C/c1ccc([N+](=O)[O-])cc1)NC(=O)c1ccccc1` has an inhibition of 2.36%.
Work on `c1ccc(-n2nnnc2-c2cccnc2)cc1` yielded an inhibition of 1.93%.
Work on `CCc1ccc(NC(=O)c2ccc(Cn3cc([N+](=O)[O-])cn3)cc2)cc1` yielded an inhibition of 1.22%.
`C=CCNC(=O)CC12CC3CC(C1)CC(CC(=O)NCC=C)(C3)C2` was tested, and the inhibition was 0.78%.
Molecule `O=C(NCc1ccccn1)c1cc(Br)ccc1Cl` has an inhibition of 2.2%.
In the case of `Cn1c(CCC(=O)OCC(=O)NCc2ccccc2Cl)nc(=O)c2ccccc21`, the inhibition is reported as 1.08%.
For `CCN(CC)c1ccc([N+](=O)[O-])cc1C(=O)O`, the inhibition was 3.47%.
`O=C(NCCCN1CCOCC1)c1ccc([N+](=O)[O-])cc1[N+](=O)[O-]` was tested, and the inhibition was 1.56%.
With `COCCCNC(=O)CNC(=S)N(Cc1cc(OC)c(OC)c(OC)c1)C1CCCC1` the inhibition was -0.12%.
Work on `Cc1cc(C)cc(NC(=O)Cn2cnc3c(nnn3Cc3ccc(F)cc3)c2=O)c1` yielded an inhibition of 0.29%.
`Cc1ccc(NC(=O)C(=O)NCc2ccc(/C=N/NC(=O)c3c(C)nc4cc(C)ccn34)o2)cc1` showed an inhibition of 24.5%.
In the case of `Clc1ccc(-c2ncc3ccccn23)c(Cl)c1`, the inhibition is reported as -0.33%.
Work on `CC(C)n1c(-c2ccncc2)n[nH]c1=S` yielded an inhibition of 0.69%.
`Cc1cc(C(=O)N/N=C\C(Br)=C\c2ccccc2)c(C)o1` showed an inhibition of 2.48%.
